Experimental data as given in ChEMBL document CHEMBL3124806, “Imidazopyridine-fused [1,3]-diazepinones: synthesis and antiproliferative activity” (Eur J Med Chem, 2014).

Columns and labels:
Format in all cases: functional
[1] = test system: SF-268; assay: Cytotoxicity against human SF268 cells assessed as cell growth at 10 uM after 48 hrs by SRB assay relative to untreated control; conditions: SF-268, 48 h, read-out: Activity
Outline: (§1)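 NCI-60 one-dose screen: each agent added at 10 µM, cultures incubated 48 h. Endpoint by sulforhodamine B protein-binding dye read spectrophotometrically; growth expressed as percent of untreated control cells.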

[2] = test system: COLO 205; assay: Cytotoxicity against human COLO205 cells assessed as cell growth at 10 uM after 48 hrs by SRB assay relative to untreated control; conditions: COLO 205, 48 h, read-out: Activity
Outline: (§2)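 NCI-60 panel screen at a single concentration of 10 μM with 48 h incubation. Cell density measured by sulforhodamine B protein-binding dye and read spectrophotometrically. Growth expressed as percent of untreated control cells.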

[3] = test system: LOX IMVI; assay: Cytotoxicity against human LOXIMVI cells assessed as cell growth at 10 uM after 48 hrs by SRB assay relative to untreated control; conditions: read-out: Activity; outline: as §2
[4] = test system: PC-3; assay: Cytotoxicity against human PC3 cells assessed as cell growth at 10 uM after 48 hrs by SRB assay relative to untreated control; conditions: PC-3, 48 h, read-out: Activity; outline: as §1
[5] = test system: HOP-92; assay: Cytotoxicity against human HOP92 cells assessed as cell growth at 10 uM after 48 hrs by SRB assay relative to untreated control; conditions: HOP-92, 48 h, read-out: Activity; outline: as §2
[6] = test system: U-251; assay: Cytotoxicity against human U251 cells assessed as cell growth at 10 uM after 48 hrs by SRB assay relative to untreated control; conditions: U-251, 48 h, read-out: Activity
Outline: (§3)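 NCI-60 single-dose screen. Compounds were added to the cultures at 10 μM and incubated for 48 h. The end point was sulforhodamine B protein staining read spectrophotometrically. Growth is reported as percent of untreated control cells.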

[7] = test system: MCF7; assay: Cytotoxicity against human MCF7 cells assessed as cell growth at 10 uM after 48 hrs by SRB assay relative to untreated control; conditions: MCF7, 48 h, read-out: Activity; outline: as §2
[8] = Cytotoxicity against human UO31 cells assessed as cell growth at 10 uM after 48 hrs by SRB assay relative to untreated control; conditions: UO-31, 48 h, read-out: Activity; outline: as §3
[9] = test system: CCRF-CEM; assay: Cytotoxicity against human CCRF-CEM cells assessed as cell growth at 10 uM after 48 hrs by SRB assay relative to untreated control; conditions: read-out: Activity; outline: as §2
[10] = test system: HOP-62; assay: Cytotoxicity against human HOP62 cells assessed as cell growth at 10 uM after 48 hrs by SRB assay relative to untreated control; conditions: HOP-62, 48 h, read-out: Activity; outline: as §2
[11] = test system: SF-295; assay: Cytotoxicity against human SF295 cells assessed as cell growth at 10 uM after 48 hrs by SRB assay relative to untreated control; conditions: SF-295, 48 h, read-out: Activity; outline: as §1
[12] = Cytotoxicity against human NCI-ADR-RES cells assessed as cell growth at 10 uM after 48 hrs by SRB assay relative to untreated control; conditions: read-out: Activity; outline: as §1
[13] = test system: Malme-3M; assay: Cytotoxicity against human MALME-3M cells assessed as cell growth at 10 uM after 48 hrs by SRB assay relative to untreated control; conditions: read-out: Activity; outline: as §2
[14] = test system: SK-OV-3; assay: Cytotoxicity against human SKOV3 cells assessed as cell growth at 10 uM after 48 hrs by SRB assay relative to untreated control; conditions: SK-OV-3, 48 h, read-out: Activity; outline: as §3
[15] = test system: NCI-H522; assay: Cytotoxicity against human NCI-H522 cells assessed as cell growth at 10 uM after 48 hrs by SRB assay relative to untreated control; conditions: NCI-H522, 48 h, read-out: Activity; outline: as §1
[16] = test system: TK-10; assay: Cytotoxicity against human TK10 cells assessed as cell growth at 10 uM after 48 hrs by SRB assay relative to untreated control; conditions: TK-10, 48 h, read-out: Activity; outline: as §3
[17] = test system: NCI-H23; assay: Cytotoxicity against human NCI-H23 cells assessed as cell growth at 10 uM after 48 hrs by SRB assay relative to untreated control; conditions: NCI-H23, 48 h, read-out: Activity; outline: as §1
[18] = test system: HT-29; assay: Cytotoxicity against human HT-29 cells assessed as cell growth at 10 uM after 48 hrs by SRB assay relative to untreated control; conditions: HT-29, 48 h, read-out: Activity; outline: as §2
[19] = test system: KM12; assay: Cytotoxicity against human KM12 cells assessed as cell growth at 10 uM after 48 hrs by SRB assay relative to untreated control; conditions: KM12, 48 h, read-out: Activity; outline: as §2
[20] = test system: SK-MEL-2; assay: Cytotoxicity against human SK-MEL-2 cells assessed as cell growth at 10 uM after 48 hrs by SRB assay relative to untreated control; conditions: SK-MEL-2, 48 h, read-out: Activity; outline: as §1
[21] = test system: RPMI-8226; assay: Cytotoxicity against human RPMI8226 cells assessed as cell growth at 10 uM after 48 hrs by SRB assay relative to untreated control; conditions: RPMI-8226, 48 h, read-out: Activity; outline: as §1
[22] = test system: MOLT-4; assay: Cytotoxicity against human MOLT4 cells assessed as cell growth at 10 uM after 48 hrs by SRB assay relative to untreated control; conditions: MOLT-4, 48 h, read-out: Activity; outline: as §1
[23] = test system: RXF 393; assay: Cytotoxicity against human RXF393 cells assessed as cell growth at 10 uM after 48 hrs by SRB assay relative to untreated control; conditions: RXF 393, 48 h, read-out: Activity; outline: as §1
[24] = test system: HCT-116; assay: Cytotoxicity against human HCT116 cells assessed as cell growth at 10 uM after 48 hrs by SRB assay relative to untreated control; conditions: HCT-116, 48 h, read-out: Activity; outline: as §2
[25] = test system: K562; assay: Cytotoxicity against human K562 cells assessed as cell growth at 10 uM after 48 hrs by SRB assay relative to untreated control; conditions: K562, 48 h, read-out: Activity; outline: as §2
[26] = test system: UACC-62; assay: Cytotoxicity against human UACC62 cells assessed as cell growth at 10 uM after 48 hrs by SRB assay relative to untreated control; conditions: UACC-62, 48 h, read-out: Activity; outline: as §3
[27] = test system: SK-MEL-5; assay: Cytotoxicity against human SK-MEL-5 cells assessed as cell growth at 10 uM after 48 hrs by SRB assay relative to untreated control; conditions: SK-MEL-5, 48 h, read-out: Activity; outline: as §3
[28] = test system: OVCAR-3; assay: Cytotoxicity against human OVCAR3 cells assessed as cell growth at 10 uM after 48 hrs by SRB assay relative to untreated control; conditions: OVCAR-3, 48 h, read-out: Activity; outline: as §1
[29] = test system: MDA-MB-468; assay: Cytotoxicity against human MDA-MB-468 cells assessed as cell growth at 10 uM after 48 hrs by SRB assay relative to untreated control; conditions: MDA-MB-468, 48 h, read-out: Activity; outline: as §1
[30] = test system: IGROV-1; assay: Cytotoxicity against human IGROV1 cells assessed as cell growth at 10 uM after 48 hrs by SRB assay relative to untreated control; conditions: IGROV-1, 48 h, read-out: Activity; outline: as §2
[31] = test system: MDA-MB-231; assay: Cytotoxicity against human MDA-MB-231 cells assessed as cell growth at 10 uM after 48 hrs by SRB assay relative to untreated control; conditions: MDA-MB-231, 48 h, read-out: Activity; outline: as §1

SMILES | growth at 10 µM [1] | growth at 10 µM [2] | growth at 10 µM [3] | growth at 10 µM [4] | growth at 10 µM [5] | growth at 10 µM [6] | growth at 10 µM [7] | growth at 10 µM [8] | growth at 10 µM [9] | growth at 10 µM [10] | growth at 10 µM [11] | growth at 10 µM [12] | growth at 10 µM [13] | growth at 10 µM [14] | growth at 10 µM [15] | growth at 10 µM [16] | growth at 10 µM [17] | growth at 10 µM [18] | growth at 10 µM [19] | growth at 10 µM [20] | further results
Cc1ccccc1C1=Nc2nc3ccccn3c2C(=O)[C@H](Cc2ccccc2)N1 | 104% | 107% | 91.7% | 89.4% | 90.5% | 100% | 84.9% | 80.6% | 105% | 93.4% | 96.5% | 95.4% | 109% | 111% | 121% | 138% | 95.3% | 115% | 108% | 115% | growth at 10 µM [21]: 98.4%; growth at 10 µM [22]: 111%; growth at 10 µM [23]: 105%; growth at 10 µM [24]: 86.9%; growth at 10 µM [25]: 113%; growth at 10 µM [26]: 103%; growth at 10 µM [27]: 103%; growth at 10 µM [28]: 108%; growth at 10 µM [29]: 104%; growth at 10 µM [30]: 108%; growth at 10 µM [31]: 104%
O=C1c2c(nc3ccccn23)N=C(c2ccccc2)N2CCC[C@@H]12 | 97.8% | 99.3% | 90.1% | 92.6% | 82.7% | 96.2% | 93% | 88.7% | 104% | 99.9% | 103% | 97.7% | 102% | 103% | 127% | 124% | 97.8% | 114% | 101% | 114% | growth at 10 µM [21]: 96.5%; growth at 10 µM [22]: 111%; growth at 10 µM [23]: 98.5%; growth at 10 µM [24]: 97.8%; growth at 10 µM [25]: 124%; growth at 10 µM [26]: 107%; growth at 10 µM [27]: 94.7%; growth at 10 µM [28]: 105%; growth at 10 µM [29]: 101%; growth at 10 µM [30]: 114%; growth at 10 µM [31]: 94.6%
COc1ccc(C2=Nc3nc4ccccn4c3C(=O)[C@H](Cc3ccccc3)N2)cc1 | 105% | 127% | 95.2% | 91.8% | 95.6% | 95.3% | 90.1% | 83.5% | 99.4% | 88.2% | 92.5% | 89.2% | 97.6% | 110% | 94.7% | 133% | 92% | 117% | 99.9% | 106% | growth at 10 µM [21]: 98.1%; growth at 10 µM [22]: 113%; growth at 10 µM [23]: 107%; growth at 10 µM [24]: 88%; growth at 10 µM [25]: 86%; growth at 10 µM [26]: 99.5%; growth at 10 µM [27]: 104%; growth at 10 µM [28]: 110%; growth at 10 µM [29]: 98.5%; growth at 10 µM [30]: 107%; growth at 10 µM [31]: 121%
COc1ccc(C2=Nc3nc4ccccn4c3C(=O)[C@H](C)N2)cc1 | 104% | 97.5% | 87.6% | 87.3% | 72.5% | 98.5% | 72% | 55.6% | 91.7% | 80.4% | 98.2% | 96.5% | 94.3% | 94.7% | 87.4% | 99.2% | 93.5% | 98.5% | 102% | 83.4% | growth at 10 µM [21]: 88.5%; growth at 10 µM [22]: 84.4%; growth at 10 µM [23]: 121%; growth at 10 µM [24]: 95.9%; growth at 10 µM [25]: 86.8%; growth at 10 µM [26]: 94.3%; growth at 10 µM [27]: 100%; growth at 10 µM [28]: 98.3%; growth at 10 µM [29]: 76.5%; growth at 10 µM [30]: 89.3%; growth at 10 µM [31]: 84.9%
O=C1Nc2nc3ccccn3c2C(=O)[C@H](Cc2ccccc2)N1 | 101% | 126% | 93.5% | 95.2% | 86.5% | 93.2% | 95.7% | 90.2% | 113% | 97.2% | 105% | 98.7% | 93.2% | 112% | 94% | 99.8% | 101% | 106% | 100% | 113% | growth at 10 µM [21]: 105%; growth at 10 µM [22]: 110%; growth at 10 µM [23]: 105%; growth at 10 µM [24]: 92.3%; growth at 10 µM [25]: 106%; growth at 10 µM [26]: 104%; growth at 10 µM [27]: 97.2%; growth at 10 µM [28]: 101%; growth at 10 µM [29]: 98.4%; growth at 10 µM [30]: 109%; growth at 10 µM [31]: 106%
C[C@H]1NC(c2ccc(Br)cc2)=Nc2nc3ccccn3c2C1=O | 99.8% | 106% | 92.3% | 83.8% | 66.6% | 101% | 65.1% | 51.5% | 96.9% | 69.8% | 96.9% | 95.7% | 101% | 97.8% | 79.2% | 98.3% | 90.7% | 104% | 102% | 81.8% | growth at 10 µM [21]: 91%; growth at 10 µM [22]: 79.7%; growth at 10 µM [23]: 94.8%; growth at 10 µM [24]: 90.2%; growth at 10 µM [25]: 84.8%; growth at 10 µM [26]: 84%; growth at 10 µM [27]: 94.2%; growth at 10 µM [28]: 95.9%; growth at 10 µM [29]: 102%; growth at 10 µM [30]: 81.1%; growth at 10 µM [31]: 74%
